Active and inactive are the calls of the source. No cut-off for these calls is given here.
Tests used:
[1] = Half life in Sprague-Dawley rat at 1 mg/kg, iv by LC-MS/MS analysis; assay type: ADME, organism-based; conditions: in vivo
Procedure, shortened: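 Male Sprague-Dawley rats (about 200‒220 g; n = 6) were fasted overnight and given a single 1 mg/kg iv dose in DMSO:castor oil:saline (3:3:94). Blood was sampled from the orbital artery into heparin tubes. Plasma was analysed by LC/MS/MS (ESI, MRM), and parameters came from noncompartmental analysis. Values are mean ± SD.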

[2] = molecular target: T1, Ubiquitin-conjugating enzyme E2 H (Homo sapiens) (UniProt P62256); test: Inhibition of UbcH2 (unknown origin) at 2.5 to 10 uM preincubated for 15 mins followed by E1, Ub and ATP addition measured after 40 mins by Western blot analysis
T1 sequence (whole entry): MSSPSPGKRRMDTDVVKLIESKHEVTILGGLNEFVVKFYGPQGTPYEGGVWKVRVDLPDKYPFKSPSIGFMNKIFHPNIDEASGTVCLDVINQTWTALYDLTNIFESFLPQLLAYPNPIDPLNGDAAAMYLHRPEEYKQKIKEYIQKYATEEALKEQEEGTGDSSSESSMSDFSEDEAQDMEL

[3] = Half life in Sprague-Dawley rat at 5 mg/kg, po via gavage by LC-MS/MS analysis; assay type: ADME, organism-based; conditions: in vivo
Procedure, shortened: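 Male Sprague-Dawley rats (about 200‒220 g; n = 6) were fasted overnight and gavaged with 5 mg/kg as a suspension in 0.5% methylcellulose. Blood was taken from the orbital artery at 0.083–24 h into heparin tubes. Plasma was quantified by LC/MS/MS (ESI, MRM), with noncompartmental analysis. Bioavailability was referenced to a 1 mg/kg iv dose. Values are mean ± SD.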

[4] = Half life in rat plasma at 5 uM; assay type: ADME, cell-free
Procedure, shortened: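 Compound (5 µM final, from a 25 mM DMSO stock) was incubated at 37 °C in rat plasma (0–90 min) or rat whole blood (0, 5, 10, 30, 60, 90 min). Reactions were quenched with ice-cold acetonitrile, centrifuged, and the supernatants analysed.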

[5] = system: Rattus norvegicus; test: Antiarthritic activity in Wistar rat Freund's adjuvant-induced arthritis model assessed as reduction in arthritis index score at 5 to 20 mg/kg, po qd administered on day 10 to 20 postimmunization measured every 2 to 3 days during compound dosing; assay type: functional, organism-based
Procedure, shortened: (§1)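 Adjuvant arthritis was induced by intradermal CFA (0.1 mL) into the base of the left hind paw (day 0), with a boost 10 days later. Rats were dosed orally once daily at 5 or 20 mg/kg from day 10 to day 20, with 10 rats per group. Vehicle controls received 0.3% sodium carboxymethylcellulose. Two blinded observers scored the animals every 2 or 3 days. Data are mean ± S.E.M.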

[6] = system: Rattus norvegicus; test: Antiarthritic activity in Wistar rat Freund's adjuvant-induced arthritis model assessed as reduction in hind paw swelling at 5 to 20 mg/kg, po qd administered on day 10 to 20 postimmunization measured every 2 to 3 days during compound dosing; assay type: functional, organism-based; procedure, shortened: as §1
[7] = system: Rattus norvegicus; test: Antiarthritic activity in Wistar rat Freund's adjuvant-induced arthritis model assessed as protection against body weight loss at 5 to 20 mg/kg, po qd administered on day 10 to 20 postimmunization measured every 2 to 3 days during compound dosing; assay type: functional, organism-based; procedure, shortened: as §1
[8] = Binding affinity to IYHPNINSNGSICLDILR assessed as covalent adduct formation with Cys85 residues after 1 hr by LC/MS/MS analysis

SMILES: C=C1C(=O)O[C@H]2c3c(C)c(OCc4ccccc4Br)cc(C)c3CC[C@@H]12
- half-life [1]: 1.76 h
- inhibition [2]: inactive
- half-life [3]: 2.86 h
- half-life at 5 µM [4]: 1.43 h
- Activity [5]: Active
- Activity [6]: Active
- Activity [7]: inactive
- Activity [8]: Active

From ChEMBL document CHEMBL4028851, “Discovery of Potent Small-Molecule Inhibitors of Ubiquitin-Conjugating Enzyme UbcH5c from α-Santonin Derivatives” (J Med Chem, 2017)
